These results are taken from ChEMBL document CHEMBL1138317, “Antibacterial oxazolidinones possessing a novel C-5 side chain. (5R)-trans-3-[3-Fluoro-4- (1-oxotetrahydrothiopyran-4-yl)phenyl]-2- oxooxazolidine-5-carboxylic acid amide (PF-00422602), a new lead compound” (J Med Chem, 2007).

One data set relates to Enterococcus faecalis. Kind of data set: Antibacterial activity against vancomycin-resistant Enterococcus faecalis MGH2 EF1 by microbroth technology. The data set is classed as functional. In a few lines:
(§1)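 Drug-resistant panel strains (levofloxacin/oxacillin-resistant S. aureus, levofloxacin/penicillin-resistant S. pneumoniae, vancomycin-resistant E. faecalis and E. faecium). Broth microdilution MIC in µg/mL; value reported as MIC90 across the strains of each resistant group.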
Background: Dilution methods test growth across graded concentrations, often in twofold steps.

The test system of data set [1] is Rattus norvegicus. Kind of data set: Effect on hematology in Sprague-Dawley rat assessed as decrease in hemoglobin at 200 mg/kg/day, po after 14 days. It is filed as ADME, organism-based. Set-up: route oral; scale not given: the % may be the effect or the level left. Conditions: in vivo, 336 h. In a few lines:
(§2)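 Female Sprague-Dawley rats received vehicle or drug by oral gavage daily for 14 days, at doses of 40-1000 (mg/kg)/day across the studies. End points were moribundity or lethality, hematology (RBC, hemoglobin, hematocrit, reticulocytes), bone marrow M:E ratio and plasma AUC(0-24).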

The subject of data set [2] is Rattus norvegicus. Put plainly: Effect on hematology in Sprague-Dawley rat assessed as decrease in red blood cells at 200 mg/kg/day, po after 14 days. The data set is classed as ADME, organism-based. Set-up: route oral; scale not given: the % may be the effect or the level left. The conditions noted are these: in vivo, 336 h. In a few lines: as §2
Data set [3] has as its system Rattus norvegicus. Put plainly: Toxicity in Sprague-Dawley rat at 1000 mg/kg/day, po after 14 days. The data set is classed as organism-based. Also on record: route oral. Conditions: in vivo, 336 h. In outline: as §2
Data set [4] concerns Staphylococcus aureus. Put plainly: Antibacterial activity against methicillin-resistant Staphylococcus aureus SA1417 in po dosed CD1 mouse systemic infection model assessed as mortality after 7 days. It is filed as functional.
For the next data set, the system named is Streptococcus pyogenes. Put plainly: Antibacterial activity against Streptococcus pyogenes C203 by micro-broth technology. It is filed as functional.
A further data set relates to Enterococcus. Kind of data set: Bacteriostatic activity against Enterococcus after 48 hrs by time kill study. The data set is classed as functional, organism-based.
The subject of data set [5] is Staphylococcus aureus. Put plainly: Antibacterial activity against levofloxacin-oxacillin-resistant Staphylococcus aureus UC76 SA1 by micro-broth technology. It is filed as functional. In a few lines:
as §1

Data set [6] concerns Streptococcus pneumoniae. Put plainly: Antibacterial activity against levofloxacin-penicillin-resistant Streptococcus pneumoniae SV1 SP3 by microbroth technology. The data set is classed as functional. In a few lines: as §1
Data set [7] relates to Rattus norvegicus. Put plainly: Effect on hematology in Sprague-Dawley rat assessed as decrease in reticulocytes at 200 mg/kg/day after 14 days. The data set is classed as ADME, organism-based. Set-up: scale not given: the % may be the effect or the level left. Conditions: in vivo, 336 h. In a few lines: as §2
For the next data set, the system named is Escherichia coli. Kind of data set: Inhibition of protein synthesis in Escherichia coli by cell-free transcription-translation assay. It is filed as functional. In outline:
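E. coli cell-free coupled transcription/translation run in microtiter format with a luciferase reporter; luminescence was the read-out for protein synthesis.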

In data set [8] the target is T1, Amine oxidase [flavin-containing] A (Homo sapiens, UniProt P21397).
T1 sequence (P21397 whole entry): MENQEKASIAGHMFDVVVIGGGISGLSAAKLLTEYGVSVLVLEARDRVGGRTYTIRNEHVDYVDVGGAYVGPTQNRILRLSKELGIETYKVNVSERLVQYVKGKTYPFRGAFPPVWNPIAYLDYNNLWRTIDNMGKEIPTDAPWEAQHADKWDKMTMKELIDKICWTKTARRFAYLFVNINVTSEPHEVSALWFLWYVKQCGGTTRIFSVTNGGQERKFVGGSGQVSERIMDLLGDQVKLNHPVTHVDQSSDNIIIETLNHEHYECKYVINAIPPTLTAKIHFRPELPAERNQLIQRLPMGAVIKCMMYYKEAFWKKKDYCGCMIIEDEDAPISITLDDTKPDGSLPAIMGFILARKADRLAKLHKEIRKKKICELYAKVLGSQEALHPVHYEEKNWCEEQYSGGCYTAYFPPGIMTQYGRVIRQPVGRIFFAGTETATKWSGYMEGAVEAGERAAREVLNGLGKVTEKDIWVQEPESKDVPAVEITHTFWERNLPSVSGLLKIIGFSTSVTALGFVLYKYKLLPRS
Put plainly: Inhibition of human recombinant MAOA.

Data set [9] in a line: AUC (0 to 24 hrs) in Sprague-Dawley rat plasma at 200 mg/kg/day, po after 14 days. The data set is classed as ADME, organism-based. Set-up: dose 200 mg/kg/day, time < 24 hr, route oral. In a few lines: as §2
Data set [10] deals with Staphylococcus aureus. Put plainly: Antibacterial activity against […] in po dosed CD1 mouse systemic infection model assessed as mortality after 7 days. The data set is classed as functional.
Data set [11] concerns Staphylococcus aureus. Kind of data set: Antibacterial activity against Staphylococcus aureus UC76 in po dosed CD1 mouse systemic infection model assessed as mortality after 7 days. The data set is classed as functional.
The subject of data set [12] is Rattus norvegicus. Kind of data set: Effect on hematology in Sprague-Dawley rat assessed as increase in hematocrit at 200 mg/kg/day, po after 14 days. The data set is classed as ADME, organism-based. Set-up: route oral. The conditions noted are these: in vivo, 336 h.
The subject of data set [13] is Streptococcus pneumoniae. Kind of data set: Bactericidal activity against Streptococcus pneumoniae after 48 hrs by time kill study. The data set is classed as functional, organism-based. In a few lines:
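Time-kill study: bacteria exposed continuously to drug at 2-16× the MIC and sampled over 48 h to assess eradication.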

Data set [14] is described as follows: AUC (0 to 24 hrs) in Sprague-Dawley rat plasma at 40 mg/kg/day after 14 days. It is filed as ADME, organism-based. Also on record: dose 40 mg/kg/day, time < 24 hr. In outline: as §2
A further data set has as its system Staphylococcus. Put plainly: Bacteriostatic activity against Staphylococcus after 48 hrs by time kill study. It is filed as functional, organism-based.
Another data set concerns Enterococcus faecium. Kind of data set: Antibacterial activity against vancomycin-resistant Enterococcus faecium by micro-broth technology. It is filed as functional. In a few lines:
as §1

Each structure is given as a SMILES string. Values after ≈ are worked out from the molar mass of the structure shown. Active and inactive are the calls of the source. No cut-off for these calls is given here.

For orientation: MIC90 means the lowest concentration that inhibits either 90% of growth or 90% of the strains tested, depending on the study. The MIC is the lowest concentration found to suppress growth. By IC50 is commonly meant the concentration that inhibits the measured activity by half. Usually AUC stands for the area under the concentration-time curve, a measure of exposure.

As to `CC(=O)NC[C@H]1CN(c2ccc(N3CCOCC3)c(F)c2)C(=O)O1` [LINEZOLID], the MIC90 stood at 2 µg/mL (≈ 5.93 µM) in the data set on Enterococcus faecalis, 4 µg/mL (≈ 11.9 µM) in the data set with Staphylococcus aureus [5], 1 µg/mL (≈ 2.96 µM) in the data set on Streptococcus pneumoniae [6] and 4 µg/mL (≈ 11.9 µM) in the data set with Enterococcus faecium. The Activity in the data set on Rattus norvegicus [1] is 9%; with Rattus norvegicus [2], 9%; in the data set with Rattus norvegicus [3] it was “Toxic”; in the data set on Rattus norvegicus [7], 97%; in the data set on Rattus norvegicus [12], -9%. Also, the PD50 was determined as 6.25 mg/kg in the data set with Staphylococcus aureus [4], 5 mg/kg in the data set on Staphylococcus aureus [10] and 3.1 mg/kg in the data set with Staphylococcus aureus [11]. Besides, the MIC in the data set on Streptococcus pyogenes worked out at 4 µg/mL (≈ 11.9 µM). Moreover, the result in the data set with Enterococcus, with Streptococcus pneumoniae [13] and in the data set with Staphylococcus was Active. Moreover, the IC50 with Escherichia coli came out at 3.6 µM; in data set [8], 53 µM. Besides, the AUC at 24 h is 666 µg·h/mL in data set [9] and 105 µg·h/mL in data set [14].
